WT yeast gro inh: growth inhibition of WT yeast, mitochondrial fusion screen. mitochondrial fusion phenotypic screen, WT strain. inhibition, % at 10 µM. 2.1% of 190,000 active; in the data active = inhibition above about 58%; tested in S. cerevisiae
L major viab: reduces viability of Leishmania major promastigotes | 9% of 200,000 active | AID 1063 | inhibition, % at 10 µM | resazurin fluorescence viability; in the data active = inhibition above about 50%;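 also: promastigotes grown with compound for 44 hours at 28 °C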
ABCG2 block: blocks JC-1 efflux by human ABCG2 transporter. Q9UNQ0. IgMXP3 cells, flow cytometry. inhibition, % at 6.6 µM. 0.1% of 190,000 active. AID 1325;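 active = inhibition above 80%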;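 also: 0% = DMSO and 100% = nicardipine control wells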
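Measure – % inhibition of efflux relative to nicardipine and DMSO · Test system – ABCG2 IgMXP3 and barcoded ABCB1 CCRF-Adr cell mix · Control set – nicardipine as high control, DMSO as low control · Compound – one concentration, 6.6 µM final · Signal – flow cytometry of retained JC-1 fluorescence · Timing – 10 min exposure at 25 °C with rotation, no wash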
ABCB1 block: blocks JC-1 efflux by human ABCB1 transporter | CCRF-Adr cells, flow cytometry | 0.067% of 190,000 active | inhibition, % at 6.6 µM; in the data active = inhibition above about 40%;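 also: 0% = vehicle and 100% = reference inhibitor; higher value means more JC-1 retained so stronger ABCB1 efflux block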
Target sequence (P08183 whole entry, looked up): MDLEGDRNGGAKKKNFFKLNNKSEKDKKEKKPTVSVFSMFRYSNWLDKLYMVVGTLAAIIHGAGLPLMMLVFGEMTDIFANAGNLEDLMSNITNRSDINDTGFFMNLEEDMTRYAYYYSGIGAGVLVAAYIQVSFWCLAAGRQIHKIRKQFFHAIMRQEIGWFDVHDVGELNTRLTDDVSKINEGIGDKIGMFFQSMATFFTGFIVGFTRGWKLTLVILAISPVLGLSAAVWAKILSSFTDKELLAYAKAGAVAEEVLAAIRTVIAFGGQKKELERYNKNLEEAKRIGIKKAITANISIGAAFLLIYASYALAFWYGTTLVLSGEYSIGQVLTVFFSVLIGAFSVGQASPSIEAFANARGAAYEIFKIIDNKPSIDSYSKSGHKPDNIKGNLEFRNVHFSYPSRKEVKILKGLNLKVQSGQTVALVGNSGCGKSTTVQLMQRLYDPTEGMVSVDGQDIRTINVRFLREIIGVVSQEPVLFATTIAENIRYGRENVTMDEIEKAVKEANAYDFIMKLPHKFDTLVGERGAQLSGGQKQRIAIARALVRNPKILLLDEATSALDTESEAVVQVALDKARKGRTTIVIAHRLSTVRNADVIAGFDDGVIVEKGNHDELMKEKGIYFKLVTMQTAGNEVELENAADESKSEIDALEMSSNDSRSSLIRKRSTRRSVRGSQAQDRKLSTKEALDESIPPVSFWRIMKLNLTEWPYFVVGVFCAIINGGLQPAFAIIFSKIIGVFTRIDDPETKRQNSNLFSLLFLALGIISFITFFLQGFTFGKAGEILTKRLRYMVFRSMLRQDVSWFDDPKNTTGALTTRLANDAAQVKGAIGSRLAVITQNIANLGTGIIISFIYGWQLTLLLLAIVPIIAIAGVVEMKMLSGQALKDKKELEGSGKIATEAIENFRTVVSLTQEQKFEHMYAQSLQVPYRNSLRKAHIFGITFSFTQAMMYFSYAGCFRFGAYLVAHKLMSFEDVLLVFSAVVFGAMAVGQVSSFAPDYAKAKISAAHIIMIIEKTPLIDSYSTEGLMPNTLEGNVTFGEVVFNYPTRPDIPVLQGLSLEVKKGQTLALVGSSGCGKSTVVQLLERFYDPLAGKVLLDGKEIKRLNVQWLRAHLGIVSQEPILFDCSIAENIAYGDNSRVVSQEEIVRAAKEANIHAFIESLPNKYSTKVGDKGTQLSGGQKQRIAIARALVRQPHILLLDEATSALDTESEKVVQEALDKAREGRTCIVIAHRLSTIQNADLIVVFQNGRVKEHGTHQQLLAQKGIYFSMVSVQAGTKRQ
RAM inhibit: yeast RAM network inhibition. S. cerevisiae dse1pr::URA3 reporter, 5-FOA growth OD615, 2 d; analog-sensitive cbk1-as2 kinase mutant strain. inhibition, % at 50 µM. 1.8% of 190,000 active. AID 868;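 active = inhibition above a set limit, 3 SD over mean compound inhibition, cut at about 8.4% in these data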;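 also: 0% = DMSO-only wells with no growth and 100% = 10 µM 1-NA-PP1 full growth; inhibition rescues growth on 5-FOA so higher OD means more RAM inhibition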
Starred values were filed as active, the others as inactive; nt = not tested or not shown. An excerpt weighted towards active compounds, which were near 12% of everything screened.

SMILES	WT yeast gro inh	L major viab	ABCG2 block	ABCB1 block	RAM inhibit
CCOC(=O)CC(=O)CSc1nc(C)nc2c1oc1ccccc12	83*	-7	3	1	1
COc1ccc(/C=C/C(=O)NC(=S)NNC(=O)c2cccnc2)cc1	-9	93*	-2	-1	4
O=C(Nc1ccccc1)c1ccccc1NS(=O)(=O)c1ccc(Cl)s1	53	-6	4	1	5
CN1C2CCC1/C(=C\c1ccccc1)C(=O)/C2=C\c1ccccc1	4	94*	0	0	0
CC1CCN(c2nc(/C=C/c3ccccc3)nc3ccccc23)CC1	66	63*	8	1	-1
CSc1nc(Cl)c(Cc2ccc(OCC(C)C)cc2)c(N2CCOCC2)n1	37	11	4	1	8.6*
O=C1c2ccccc2C(=O)N1CCc1csc(-c2cccc(F)c2)n1	-2	0	10	1	2
COc1ccc(C(=O)CCN2CCCCCC2)cc1	2	85*	0	0	-1
Cc1sc2nc(C3CC3)nc(SCC(=O)N3CCc4ccccc4C3)c2c1C	53	-3	1	1	2
O=C(Nc1ccccc1Cl)c1ccccc1Oc1ccc(C(F)(F)F)cc1[N+](=O)[O-]	83*	79*	8	4	6
O=C(Nc1ccc(NC(=S)NC(=O)c2ccccc2F)cc1)c1cccs1	63*	96*	1	1	5
CCN(CC)c1nc2c3c(nc4c(c3c1C#N)CC(=O)N4c1ccc(Cl)cc1)NC(C)=N2	-10	56*	-3	1	4
COc1ccc2nc(NC(=O)c3cccc(OCc4c(C)noc4C)c3)sc2c1	73*	9	-2	0	3
Cc1ccc(C(O)(c2ccccc2)c2ccccc2C(C)N(C)C)c(C)c1 (centres undefined)	60	100*	1	1	0
COC(=O)C(Cc1ccc(OC(=O)c2ccccc2C)cc1)N1Cc2ccccc2C1=O (centres undefined)	21	8	4	1	8.9*
Cn1cccc1/C=N/NC(=O)c1cccc(OC(F)(F)C(F)F)c1	9	-6	0	0	4
CC(=O)Nc1ccc(C(=O)OCc2ccc(Cl)c(Cl)c2)cc1	31	62*	0	0	7
CC1(C)CC(c2nc(-c3ccc([N+](=O)[O-])cc3)cs2)CCO1 (centres undefined)	25	3	13	1	0
COCCNC(=S)Nc1ccc2nc(N3CCCC3)cc(C)c2c1	15	100*	-2	0	3
O=C(COc1ccc(S(=O)(=O)NC2CCCCC2)cc1)NC1CCCCC1	-2	10	1	1	5
COc1ccc(C(=O)C(CN2CCCC2)c2ccccc2)cc1 (centres undefined)	11	100*	2	1	2
CCN1C(=O)C(CC(=O)Nc2ccc(OC)cc2)N(Cc2ccc3c(c2)OCO3)C1=S (centres undefined)	2	48	-7	0	4
Cc1c(C(N)=O)sc2ncn(CC(=O)NCCc3ccccc3)c(=O)c12	6	-1	6	0	2
Nc1c(S(=O)(=O)c2cccs2)c2nc3ccccc3nc2n1/N=C/c1cccc(O)c1	14	58*	1	0	5
COC(=O)Cn1c(=NC(=O)c2ccc(S(=O)(=O)N3CCc4ccccc4C3)cc2)sc2cc(OC)ccc21	-9	87*	-11	-4	5
SMILES	WT yeast gro inh	L major viab	ABCG2 block	ABCB1 block	RAM inhibit
Cc1onc(-c2ccccc2)c1C(=O)NC(=S)NNC(=O)c1ccc(O)cc1	-12	0	9	0	6
CC1Cc2ccccc2N1C(=O)CN1CCC(C(N)=O)CC1 (centres undefined)	1	-4	3	0	0
Nc1nc2ccc(S(=O)(=O)N3CCCCC3)cc2s1	70*	14	1	0	4
O=C(N/N=C\c1ccc(CNS(=O)(=O)c2ccccc2)o1)C(=O)Nc1ccc(F)cc1	8	-4	8	0	4
N=C1C(c2nc3ccccc3s2)=C(O)CN1NC(=O)c1ccccc1[N+](=O)[O-]	3	-2	1	0	8
COc1ccccc1/C=C/CN1CCCC(CCC(=O)NCc2ccc(F)c(F)c2)C1 (centres undefined)	-4	11	1	1	2
COC(=O)C1=C(C)Nc2nc(SCc3ccccc3)[nH]c(=O)c2C1c1cccs1 (centres undefined)	-7	-3	11	1	7
CCOC(=O)C1=NOC(COc2ccccc2C=O)C1 (centres undefined)	0	-7	1	0	0
COc1ccc2[nH]c3c(=O)n(Cc4ccc(C(=O)N5CCCC5)cc4)c(=S)[nH]c3c2c1	-5	-7	-12	0	4
Cc1ccc(C)c(Nc2c([N+](=O)[O-])cc(C(=O)N3CC(=O)Nc4ccccc43)cc2[N+](=O)[O-])c1	-5	96*	8	2	5
COc1ccc(C2=NN(C(=O)c3cccs3)C(c3ccc(OC)cc3)C2)cc1 (centres undefined)	47	14	4	2	5
COc1ccc2nc(Cl)c(C#N)cc2c1	6	6	0	0	5
Cc1c(C)n(C(=O)CSc2nc3ccccc3[nH]2)c2ccccc12	21	-3	0	0	0
O=C(NNc1c2ccccc2nc2ccccc12)c1ccc(O)cc1	3	71*	15	0	0
COCCCN(C(=S)Nc1cc(C)cc(C)c1)C(C)c1ccncc1 (centres undefined)	4	82*	-5	-1	1
Fc1ccc(NC(=S)Nc2cccnc2)c(F)c1F	2	10	1	0	1
Cc1ccsc1/C=N/NC(=O)Cn1cnc2ccccc21	-13	36	11	0	-1
Cc1nnc(SCc2cc(=O)[nH]c(Nc3nc(C)c4ccccc4n3)n2)s1	nt	84*	nt	nt	nt
O=C(NC1CCCC1)C(=O)N(c1ccccc1F)C(C(=O)NCC1CCCO1)c1cccs1 (centres undefined)	-31	-4	1	0	0
COc1ccc(S(=O)(=O)N(CC(=O)NCc2cccnc2)c2ccc(F)cc2)cc1OC	-2	-1	7	1	1
O=C(Oc1c(Cl)cc(Cl)c2cccnc12)c1cccc([N+](=O)[O-])c1	56	70*	4	1	-1
Cc1ccc(S(=O)(=O)c2ccc(Cl)cc2)cc1S(=O)(=O)N1CCN(C)CC1	3	99*	0	0	1
CCn1c(SCC(=O)Nc2ccc3c(c2)OCCO3)nnc1-c1ccco1	13	0	18	1	-1
COc1ccc(-n2nc(C(=O)NCC(=O)NCc3ccc(F)cc3)c3ccccc3c2=O)c(OC)c1	-5	-10	1	0	6
O=C(NC1=NCCS1)c1ccc([N+](=O)[O-])cc1Cl	-11	-5	0	0	1
SMILES	WT yeast gro inh	L major viab	ABCG2 block	ABCB1 block	RAM inhibit
Cc1ccc(CN2CCN(Cc3cccn3-c3nccs3)CC2CCO)cc1 (centres undefined)	-9	-4	-1	0	0
CC(=O)Nc1c(O)nc(SCC(=O)Nc2nnc(SCc3ccccc3)s2)[nH]c1=O	-6	-12	3	-1	7
S=C(NCc1ccco1)Nc1ccc(Oc2ccccc2)cc1	67*	17	4	0	2
CCOC(=O)c1sc(NC(=O)CSc2nc(-c3ccco3)cc(C(F)(F)F)n2)c(C(=O)OC(C)C)c1C	nt	-2	nt	nt	nt
CCN1CCN(C(=O)C2CCN(Cc3nc(-c4cccc(Cl)c4)oc3C)CC2)CC1	2	66*	0	0	-1
COc1ccc(C(=O)Nc2cccc(OC)c2)cc1	13	-4	3	-3	0

Source: PubChem BioAssay
